A short description of series [1]: Chemical stability of the compound assessed as half life at pH 4 to 10. The conditions noted are these: buffer. Format: physicochemical.
Series [2] can be described thus: Photolytic stability of the compound in phosphate buffer at pH 7 up to 4 hrs by LC-UV-MS analysis. The series is classed as physicochemical. The conditions noted are these: pH 7, 4 h.
Series [3] in a line: Intrinsic clearance in human liver microsomes. Format: ADME, Microsome.
Series [4] in a line: Clearance in rat at 2 mg/kg, iv. Details: dose 2 mg/kg, route intravenous. Format: ADME, organism-based. The conditions noted are these: in vivo. The method in brief: (§1)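 Rats dosed intravenously at 2 mg/kg, n = 2 animals. Clearance is reported in ml/min/kg, half-life in h and steady-state volume of distribution in l/kg.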
Series [5] can be described thus: Half life in rat at 2 mg/kg, iv. Format: ADME, organism-based. Details: dose 2 mg/kg, route intravenous. The conditions noted are these: in vivo. The method in brief:
as §1

The nature of series [6]: Intrinsic clearance in Sprague-Dawley rat hepatocytes measured per 10^6 cells. Format: ADME, cell-based, Liver, Hepatocyte.
Series [7] in a line: Volume of distribution at steady state in rat at 2 mg/kg, iv. The series is classed as ADME, organism-based. The following applies: in vivo, read-out: Vdss. Details: dose 2 mg/kg, route intravenous. The gist of the method:
as §1

Some results are limits rather than exact numbers.

Broadly, the half-life is how long it takes for the measured level to halve. For `Cc1ccc(Oc2ccc(C(=O)NCc3ccncc3)cc2)cc1`, the half-life in series [1] is above 41.7 days.
In the case of `O=C(NCc1ccncc1)c1ccc(Oc2ccccc2)cc1`, the half-life in series [1] is above 41.7 days. Moreover, the Stability entry in series [2] is “Stable”.
With `O=C(NCc1ccncc1)c1ccc(OCc2ccccc2)cc1`, the half-life in series [1] is above 41.7 days. The Stability entry in series [2] was “Stable”.
Turning to `O=C(NCc1ccncc1)c1ccc(Oc2ccc(C#C[C@]3(O)CN4CCC3CC4)cc2)cc1`, the half-life in series [1] is above 41.7 days. In series [2], the Stability result is listed as “Stable”.
In the case of `Cc1ccc(Oc2ccc(C(=O)NCc3cccnc3)cc2)cc1`, the half-life in series [1] was above 41.7 days.
With `Cc1ccc(Oc2ccc(C(=O)NCc3ccccc3)cc2)cc1`, the half-life in series [1] was above 41.7 days.
`COc1cccc(CNC(=O)c2ccc(Oc3ccc(C)cc3)cc2)c1`: the half-life in series [1] is above 41.7 days.
On to `Cc1ccc(Oc2ccc(C(=O)N(C)Cc3ccncc3)cc2)cc1`, for which the half-life in series [1] was above 41.7 days.
Consider `Cc1ccc(Oc2ccc(C(=O)NCCc3ccncc3)cc2)cc1`, for which, in series [1], the half-life was above 41.7 days.
For the compound `Cc1ccc(Oc2ccc(C(=O)NCC3CCCCC3)cc2)cc1`, the half-life in series [1] is above 41.7 days.
Still for that read-out and setting: the value for `Cc1ccc(Oc2ccc(C(=O)NCCO)cc2)cc1` was above 41.7 days.
With `Cc1ccc(Oc2ccc(C(=O)NCCCN(C)C)cc2)cc1`, the half-life in series [1] is above 41.7 days. In addition, the Stability entry in series [2] is reported as “Stable”.
Turning to `CNC(=O)c1ccc(Oc2ccc(C)cc2)cc1`, the half-life in series [1] is above 41.7 days. In series [2], the Stability result is “Stable”.
`COc1ccc(C(=O)NCc2ccncc2)cc1`: the half-life in series [1] was above 41.7 days. In addition, in series [2], the Stability result is given as “Stable”.
For `O=C(NCc1ccncc1)c1ccc(-c2ccccc2)cc1`, in series [1], the half-life is above 41.7 days. For the same compound, the Stability result in series [2] is reported as “Stable”.
On to `O=C(NCc1ccncc1)c1ccc(OCCc2ccccc2)cc1`, for which, in series [1], the half-life is above 41.7 days. Also, the Stability result in series [2] is “Stable”.
Turning to `O=C(NCc1ccncc1)c1ccc(Oc2ccc([N+](=O)[O-])cc2)cc1`, in series [1], the half-life was above 41.7 days. Moreover, in series [2], the Stability entry is given as “Stable”.
For `COc1cc(Oc2ccc(C(=O)NCc3ccncc3)cc2)ccc1[N+](=O)[O-]` the same measures were above 41.7 days and “Stable”.
`N#Cc1ccccc1Oc1ccc(C(=O)NCc2ccncc2)cc1`: the half-life in series [1] was above 41.7 days. Besides, the Stability entry in series [2] is “Stable”.
`CNC(=O)c1ccc(Oc2ccc(C(=O)NCc3ccncc3)cc2)cc1`: in series [1], the half-life is above 41.7 days. The Stability entry in series [2] is on record as “Stable”.
With `O=C(NCc1ccncc1)c1ccc(Oc2ccc(/C=C/C3=CN4CCC3CC4)cc2)cc1`, the half-life in series [1] is above 41.7 days. Further, the Stability result in series [2] was “Stable”.
On to `O=C(NCc1ccncc1)c1ccc(Oc2ccc(C#C[C@@]3(O)CN4CCC3CC4)cc2)cc1`, for which the half-life in series [1] is above 41.7 days. In addition, in series [2], the Stability entry is listed as “Stable”.
The microsomal CLint is the capacity of the preparation to metabolise the compound, expressed as a volume cleared per time. A low value points to greater metabolic stability. The term clearance denotes the rate of elimination divided by the concentration. Higher therefore signals efficient removal. What is called hepatocyte CLint is the capacity of the preparation to metabolise the compound, expressed as a volume cleared per time. High values mean rapid turnover, low ones slow turnover. In series [3], `O=C(NCc1ccncn1)c1ccc(Oc2ccc(C#C[C@]3(O)CN4CCC3CC4)cc2)cc1` returned a microsomal CLint below 2 µL/min/mg. The compound further gave a clearance in series [4] of 17 mL/min/kg. The half-life in series [1] is above 41.7 days; in series [5], 0.1 days. Moreover, the intrinsic metabolic clearance (hepatocyte CLint) in series [6] was determined as 3 µL/min/1e6 cells. The Stability result in series [2] was “Stable”. Besides, the Vd in series [7] was determined as 2.4 L/kg.
In the case of `O=C(NCc1ccncn1)c1ccc(Oc2ccc(C#C[C@@]3(O)CN4CCC3CC4)cc2)cc1`, the half-life in series [1] was above 41.7 days. The Stability entry in series [2] is recorded as “Stable”.
For `O=C(NCc1ccncn1)c1ccc(Oc2ccc(CCC3(O)CN4CCC3CC4)cc2)cc1` (stereo not given), the half-life in series [1] was above 41.7 days. The Stability entry in series [2] was “Stable”.
As to `O=C(NCc1ccncn1)c1ccc(Oc2ccc(/C=C/C3(O)CN4CCC3CC4)cc2)cc1` (stereo not given), in series [1], the half-life was above 41.7 days. Further, in series [2], the Stability result was “Stable”.
In the same order, the values of `COC1(C#Cc2ccc(Oc3ccc(C(=O)NCc4ccncn4)cc3)cc2)CN2CCC1CC2` (stereo not given) are above 41.7 days and “Stable”.
For the compound `O=C(NCc1ccncn1)c1ccc(Oc2ccc(/C=C/C3=CN4CCC3CC4)cc2)cc1`, the half-life in series [1] is above 41.7 days. In addition, the Stability result in series [2] was “Stable”.
In the same order, the values of `O=C(NCc1ccncc1)c1ccc(Oc2ccc(C#CC3(O)CN4CCC3CC4)cc2)cc1` (racemic) are above 41.7 days and “Stable”.

The values are drawn from ChEMBL document CHEMBL1795206, “Selective non zinc binding inhibitors of MMP13” (Bioorg Med Chem Lett, 2011).
